Sampled rows, rich in hits. Any-hit rate of the full collection: about 1.8%.
M5 antag: human M5 muscarinic receptor antagonists, primary screen, CHO cells, Fluo-8 calcium fluorescence; Muscarinic acetylcholine receptor M5 (Homo sapiens), P08912; CHO-hM5 cells, ACh EC80; inhibition, % at 3 µM; hit rate 0.59% among 360,000; AID 624040, 2012;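 active = inhibition above a per-plate cutoff, the mean of that plate's test compounds plus 3 SD, cut at about 27% in these data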;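 note: 0% = acetylcholine EC80 with DMSO and 100% = DMSO without agonist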
Target sequence (P08912 whole entry, looked up): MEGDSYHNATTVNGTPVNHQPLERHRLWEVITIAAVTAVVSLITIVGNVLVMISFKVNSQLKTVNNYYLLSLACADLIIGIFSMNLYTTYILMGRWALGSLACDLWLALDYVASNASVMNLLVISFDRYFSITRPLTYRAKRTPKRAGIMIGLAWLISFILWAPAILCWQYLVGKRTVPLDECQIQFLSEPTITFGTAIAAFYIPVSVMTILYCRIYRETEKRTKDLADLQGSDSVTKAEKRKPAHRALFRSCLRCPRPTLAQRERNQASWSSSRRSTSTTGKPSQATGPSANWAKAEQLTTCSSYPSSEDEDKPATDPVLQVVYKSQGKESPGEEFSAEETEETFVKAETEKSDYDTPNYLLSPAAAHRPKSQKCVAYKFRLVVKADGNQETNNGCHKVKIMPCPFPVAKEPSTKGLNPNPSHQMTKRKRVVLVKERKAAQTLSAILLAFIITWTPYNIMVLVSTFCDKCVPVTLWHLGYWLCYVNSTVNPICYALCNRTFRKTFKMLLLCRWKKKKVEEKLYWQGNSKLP
CHRM4 antagonist: human M4 muscarinic receptor antagonists, primary screen, CHO cells, Fluo-8 calcium fluorescence. Muscarinic acetylcholine receptor M4 (Homo sapiens), P08173. hit rate 0.73% among 360,000. CHO-hM4 cells, ACh EC80. inhibition, % at 3 µM;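 active = inhibition above its plate's cutoff, the mean inhibition of sample wells plus 3 SD, cut at about 27% in these data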;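 note: 0% = acetylcholine EC80 with DMSO and 100% = DMSO without agonist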
CHRM4 agonist: human M4 muscarinic receptor agonists, primary screen, CHO-K1 cells, Fluo-8 calcium fluorescence. Muscarinic acetylcholine receptor M4 (Homo sapiens), P08173. CHO-K1 hM4/Gqi5; vehicle 0%, full acetylcholine response 100%. activation, % at 3 µM. hit rate 0.14% among 360,000. AID 624127, 2012;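 active = activation above the run mean over all test wells plus 3 SD, cut at about 32% in these data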;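 note: peak over basal fluorescence ratio per well then scaled between controls; 0% = DMSO wells and 100% = acetylcholine at EC100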
M4 PAM: human M4 muscarinic receptor positive allosteric modulators, primary screen, CHO-K1 cells, Fluo-8 calcium fluorescence; CHO-K1 hM4/Gqi5, ACh EC20; 0% = ACh EC20, 100% = maximal ACh; activation, % at 3 µM; hit rate 0.4% among 360,000; AID 624126, 2012;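 active = activation above its plate's cutoff, the mean activation of sample wells plus 3 SD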
CHRM5 agonist: human M5 muscarinic receptor agonists, primary screen, CHO-K1 cells, Fluo-8 calcium fluorescence; CHO-K1 hM5 cells; 0% DMSO wells, 100% maximal acetylcholine response; hit rate 0.19% among 360,000; AID 624037, 2012; Muscarinic acetylcholine receptor M5 (Homo sapiens), P08912; activation, % at 3 µM;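 active = activation above the run's mean over test compounds plus 3 SD, cut at about 23% in these data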;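 note: signal is peak over basal fluorescence ratio across the kinetic read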
CHRM5 PAM: human M5 muscarinic receptor positive allosteric modulators, primary screen, CHO-K1 cells, Fluo-8 calcium fluorescence; Muscarinic acetylcholine receptor M5 (Homo sapiens), P08912; CHO-K1 hM5, ACh EC20 PAM; 0% = ACh EC20, 100% = ACh EC100; activation, % at 3 µM; hit rate 0.3% among 360,000; AID 624038, 2012;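 active = activation above the run cutoff, the mean activation of all test compounds plus 3 SD, cut at about 18% in these data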
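system = human M5 receptor in CHO-K1 cells | compound = one concentration, 3 µM final (nominal) | schedule = Post-acetylcholine fluorescence recording 140 s | signal = Fluo-8 calcium dye fluorescence, kinetic read | benchmarks = low control EC20 acetylcholine (0%), high control EC100 acetylcholine (100%) | repeats = singlicate, one well per test compound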
The depositor's hits bear a star.

SMILES	M5 antag	CHRM4 antagonist	CHRM4 agonist	M4 PAM	CHRM5 agonist	CHRM5 PAM
CC(/C=N/NC(=O)c1nnn(-c2nonc2N)c1C(C)C)=C\c1ccco1	-3	8	2	17*	0	7
Cc1ccc(/C(O)=C2\C(=O)C(=O)N(CCN(C)C)C2c2ccccc2F)cc1 (stereo unspecified)	7	7	1	3	-2	-2
Cn1nc(C#N)c(=O)[nH]c1=O	-157	2	0	-1	24*	63*
O=C(O)c1ccc(NS(=O)(=O)c2ccc(Cl)c(C(=O)Nc3ccccc3)c2)cc1	7	-10	1	2	2	0
CCCCCCCC(=O)NNC(=O)CC(=O)Nc1ccccc1C(=O)O	12	16	0	13	-1	13
S=C1N(c2ccccc2)C(c2ccc(Cl)cc2)N2CCCN12 (stereo unspecified)	25	42*	0	-19	-11	-43
NC(=O)C1CCN(C(=O)C2CCC(=O)N(CC3CCCCC3)C2)CC1 (stereo unspecified)	7	5	1	-3	-2	-4
CCOC(=O)c1c(C)[nH]c(C(=O)OCC(=O)Nc2cc(C)c(Cl)cc2OC)c1C	-1	-1	0	4	-7	-8
CCOC(=O)c1c(-c2ccc(C)cc2)csc1NC(=O)/C(C#N)=C/c1ccc(O)c(OC)c1	-13	2	3	1	5	8
S=C1NC[C@H](Cc2ccccc2)N1CC1CCN(CCCC2CCCC2)CC1	14	42*	8	-15	-2	-15
CSC[C@H]1CN(CCc2ccccc2)C(=O)[C@@H]1CC(=O)Nc1ccc(Br)cc1	-4	0	6	-6	0	-2
CC1CCN(CCc2nc3cc(NC(=O)C(C)C)ccc3n2C)CC1	69*	58*	0	-16	-7	-17
CCOC(=O)c1ccc(N2CCN(c3ccccc3F)CC2)c(NC(=O)Nc2ccccc2)c1	40*	36*	11	-12	0	-18
COc1ccccc1NS(=O)(=O)c1cccc(NC(=O)Nc2ccccc2)c1	59*	61*	35*	-39	13	-18
O=C(NCc1ccccc1)C(c1ccco1)N(C(=O)c1ccccn1)c1ccccc1 (stereo unspecified)	49*	-3	5	-1	-5	-9
COc1ccc(Cl)cc1NC(=O)CSc1nc2ccsc2c(=O)n1CC1CCC(C(=O)O)CC1 (stereo unspecified)	12	-9	8	-2	-1	-4
CCOC(=O)c1ccccc1NC(=O)COC(=O)CCC(=O)c1ccc(C)cc1	4	-26	2	9	-2	-5
Cc1ccc(NC(=O)C(=O)NCCCN2CC(C(=O)O)CC2=O)cc1 (stereo unspecified)	0	5	3	-6	2	6
CCNc1nc(N2CCCC2)nc(N2CCCC2)n1	2	4	0	-8	-7	0
CC(C)(C)C(=O)NC(=S)NNC(=O)C(c1ccccc1)c1ccccc1	52*	76*	154*	-43	111*	-34
CN(C)CCOc1ccc2c(c1)Sc1ccccc1CC2=O	2	9	1	-10	1	0
CC(C)(C)C(=O)Nc1ccc(N2CCCC2)cc1	-1	44*	1	-22	-5	4
Cc1ccc(C(=O)N/C(=C/c2cn(-c3ccccc3)nc2-c2ccccc2)C(=O)O)cc1	3	0	1	9	7	20*
COc1ccc(NC2=CC(=O)CC(c3ccc(C)cc3)C2)c(OC)c1 (stereo unspecified)	5	-2	1	23*	-1	5
CC(NC(=O)c1cc(COc2ccc3ncccc3c2)on1)c1ccc(F)cc1 (stereo unspecified)	36*	21	22	-33	-1	-31
SMILES	M5 antag	CHRM4 antagonist	CHRM4 agonist	M4 PAM	CHRM5 agonist	CHRM5 PAM
COc1ccc(NC(=O)Nc2ccc3c(c2)N(C)C(=O)CS3)cc1OC	4	-10	17	-1	3	-13
O=C(CN1CCN(c2ccccc2)CC1)Nc1ccncc1	5	-10	3	-4	3	1
CC(O)(C#CCN1CCCCC1)c1ccccc1 (stereo unspecified)	7	10	1	-11	-7	-13
COc1ccc(C(=O)N2CCCCC2c2cc(C(=O)NCc3ccc(F)cc3)no2)cc1 (stereo unspecified)	5	-2	4	-3	-1	-6
O=c1oc2c(CN3CCCCC3)c(O)ccc2c2c1CCCC2	6	35*	0	-14	-6	-19
CC(=O)c1ccc(S(=O)(=O)NCCOc2ccccc2)cc1	8	5	2	-6	3	-4
O=C(NCCCN1CCCC1=O)c1ccc(Cl)c(S(=O)(=O)N2CCCCC2)c1	8	-6	0	13	1	-1
CCCCCCCCN1C(=O)[C@H](CC(=O)N2CCOCC2)C[C@@]2(C(=O)OCC)CCCC=C12	-14	-5	-3	5	-3	14
FC(F)c1nnc2ccc(Cl)nn12	11	-6	1	10	-1	-1
O=C(Nc1ccc2c(c1)CCCN2C(=O)c1ccccc1)c1ccccc1	26	11	18	-9	-3	-11
CNC(=O)C(=O)Nc1nc(C23CC4CC(CC(C4)C2)C3)cs1	-9	1	1	3	-4	19*
O=C(CSc1nc(O)cc(=O)[nH]1)N1CCOCC1	8	-8	-1	-1	-2	1
COc1ccc(C(CNC(=O)c2cccc(NS(=O)(=O)c3ccccc3)c2)N(C)C)cc1 (stereo unspecified)	14	31*	2	-14	-8	-7
CCOC(=O)N1CCN(C(=O)c2cc3c(s2)-c2ccccc2OC3)CC1	-6	-25	12	24*	1	-8
COC(=O)c1c(C(=O)OC)c2c(-c3ccccc3)cc3cccc1n32	32*	1	7	-5	9	-5
Cc1ccc(N2C(=O)c3ccccc3NC2c2ccccc2O)cc1 (stereo unspecified)	17	45*	1	-17	-8	-8
